# Source: PubChem BioAssay
# Sampled rows, rich in hits. Any-hit rate of the full collection: about 3.5%.
# MrgX1 agonist = activates human MrgX1 receptor signaling; Q96LB2; MrgX1-HEK293 cells, Fluo-4 calcium fluorescence, agonist mode; hits give high values; B-score at 10 µM; 310,000 compounds, 0.44% hits; AID 588627;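 active = calcium response B-score plate-corrected fluorescence ratio at least 3 library SD, with starting fluorescence B-score inside 5 SD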
# Target sequence (Q96LB2 whole entry, looked up): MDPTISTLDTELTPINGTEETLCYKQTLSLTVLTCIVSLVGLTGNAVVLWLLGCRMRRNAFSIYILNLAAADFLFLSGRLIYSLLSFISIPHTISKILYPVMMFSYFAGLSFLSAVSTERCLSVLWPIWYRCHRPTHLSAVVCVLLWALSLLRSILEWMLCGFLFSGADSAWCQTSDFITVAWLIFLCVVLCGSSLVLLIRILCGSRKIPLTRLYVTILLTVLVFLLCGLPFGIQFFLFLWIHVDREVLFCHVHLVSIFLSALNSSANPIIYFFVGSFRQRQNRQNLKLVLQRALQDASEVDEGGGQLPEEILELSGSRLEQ
#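 Material: MrgX1-expressing HEK293 cells / Dosing: compound as first of three additions / Incubation: overnight seeding, then 1 h dark dye loading / Signal: Fluo-4 NW calcium fluorescence / Evaluation: B-scored fluorescence response ratio / Benchmarks: positive and negative control wells on each plate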
# MrgX1 allo act = human MrgX1 positive allosteric modulation, primary screen; Q96LB2; MrgX1-HEK293, Fluo-4 calcium flux, FDSS; hits give high values; B-score at 10 µM; 310,000 compounds, 0.63% hits; AID 588675;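 active = plate-corrected calcium response at least 3 library SD above typical, normal starting fluorescence, not activating the receptor alone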;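 note: compound read alongside a low EC10 to EC30 dose of BAM8-22 agonist; peak minus trough fluorescence over baseline measured at the second addition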
# RGS4 block = human RGS4 inhibition; 310,000 compounds, 0.45% hits; AID 463165; HEK293 M3R/RGS4 inducible, Fluo-4 calcium flux; hits give high values; triggered by carbachol at its EC20; B-score at 10 µM; P49798;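 active = B-score, a plate-corrected calcium signal, over three deviations above library mean, with baseline fluorescence within five deviations of library mean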;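 note: RGS4 expression induced by doxycycline in cells with stable M3 receptor; B-score is computed from the integrated fluorescence ratio over baseline after carbachol; higher B-score means a larger calcium signal and so more RGS4 inhibition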
# Target sequence (P49798 whole entry, looked up): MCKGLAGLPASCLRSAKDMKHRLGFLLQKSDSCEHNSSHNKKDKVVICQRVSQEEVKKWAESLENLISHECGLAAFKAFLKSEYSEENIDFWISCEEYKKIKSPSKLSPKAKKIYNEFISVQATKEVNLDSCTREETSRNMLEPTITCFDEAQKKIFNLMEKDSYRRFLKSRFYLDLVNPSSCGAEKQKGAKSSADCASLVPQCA
# MrgX1 antag = human MrgX1 receptor antagonism, primary screen. Q96LB2. 310,000 compounds, 1.3% hits. B-score at 10 µM. MRGX1-HEK293 calcium flux, Fluo-4, BAM8-22 antagonism; hits give low values. AID 588676;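 active = calcium-response B-score plate-corrected more than 3 library SD below zero, starting fluorescence within 5 deviations, no agonist response on first addition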;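 note: peak minus trough fluorescence over baseline after final BAM8-22 challenge near maximal dose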
# RGS4 pot = RGS4 potentiation or activation; 310,000 compounds, 0.92% hits; HEK293 M3R/inducible RGS4, carbachol calcium flux Fluo4; hits give low values; B-score at 10 µM;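 active = B-score of the integrated calcium signal more than 4 SD below the library mean, with starting fluorescence not abnormally high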;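 note: negative B-score means reduced calcium response which marks RGS4 activation or potentiation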
#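 test system = HEK293 cells with stable M3R and inducible RGS4 | schedule = recording 10 s baseline at 1 Hz, 100 s post-agonist | technique = Fluo4-AM (2 µM) calcium-flux fluorescence, kinetic read | measure = Agonist-evoked peak-minus-minimum fluorescence over baseline, integrated ratio, B score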
# RGS4 block valid = validation of RGS4 inhibitors. shares compounds with RGS4 block. HEK293 M3R/RGS4, carbachol calcium Fluo-4 fluorescence; carbachol added at its EC20; 0 = buffer wells, 100 = carbachol control. calcium response, % at 10 µM. 1,700 compounds, 65% hits;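 active = duplicate-averaged calcium response above the buffer-only control mean plus 5 SD of those controls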;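 note: integrated fluorescence ratio F max minus min over baseline F0; higher response in RGS4-induced cells means RGS4 inhibition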
# RGS4 uninduced = checks RGS4 inhibitor effects in non-induced HEK293 M3R cells; activity (percent), % at 10 µM; shares compounds with RGS4 block; 1,900 compounds, 20% hits; AID 493000; carbachol calcium Fluo-4; submaximal (EC20) carbachol stimulus; buffer wells 0%, carbachol control wells 100%; call rule not given here;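 note: RGS4 induction absent so cells express M3R without RGS4; higher means more calcium signal and flags a non-specific hit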
# M3R basal Ca ctr = signal in non-induced cells without carbachol, RGS4 inhibitor counter-screen. shares compounds with RGS4 block. HEK293 M3R/RGS4 non-induced, Fluo-4 calcium, no carbachol; normalised: buffer wells 0%, carbachol wells 100%. calcium response (agonist-mode artifact), % at 10 µM. 1,900 compounds, 22% hits. AID 493001;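 active = duplicate-averaged calcium rise in uninduced cells above buffer wells' mean plus 5 SD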
# * marks the source's active call; other numbers are inactive results; i = inactive; . = no result shown.
SMILES,MrgX1 agonist,MrgX1 allo act,RGS4 block,MrgX1 antag,RGS4 pot,RGS4 block valid,RGS4 uninduced,M3R basal Ca ctr
CCC(C)Oc1ccc(/C=C/c2[nH]c(=O)[nH]c(=O)c2[N+](=O)[O-])cc1OC (centres undefined),i,i,5.6*,i,i,10%*,i,76%*
Oc1c(Br)cc(Br)cc1CNc1ccc(F)cc1,i,i,6.5*,i,i,i,i,i
Cc1cccc(C2c3[nH]c4ccccc4c3CCN2C(=O)Cc2n[nH]c(C)n2)n1 (centres undefined),i,i,i,i,i,.,i,i
NC[C@@H]1O[C@H](C23CC4CC(CC(C4)C2)C3)Cc2c1ccc(O)c2O,i,i,10*,i,i,10%*,i,i
CCCCC(=O)Nc1ccc2c(c1)nc(CCN1CCN(C)CC1)n2C,i,i,i,i,i,.,.,.
CC1=NN(c2ccccc2)C(=O)C1N=Nc1cccc(O)c1 (centres undefined),i,i,i,i,i,.,.,.
Clc1ccc(Sc2cc(N3CCOCC3)nc(-c3ccccc3)n2)cc1,i,i,7.7*,i,i,14%*,i,i
CC(OC(=O)c1ccco1)C(=O)NCc1ccc2c(c1)OCO2 (centres undefined),i,i,i,i,i,.,.,.
CCOc1ccc(-c2c(C(=O)N/N=C/c3cccc(Br)c3)nnn2-c2nonc2N)cc1,i,i,i,i,i,i,i,8.0%*
C/C(=N\N=C(/N)SC1CC(=O)N(c2ccc(Br)cc2)C1=O)c1cccs1 (centres undefined),i,i,11*,i,i,37%*,31%*,i
COc1ccc(NC2CCCN(C(=O)CCN3Cc4ccccc4C3=O)C2)cc1 (centres undefined),i,i,i,i,i,.,.,.
CC(=N\Nc1ccccc1)/C(=N/O)C(=O)Nc1ccccc1,i,i,i,i,i,.,i,i
CCOC(=O)Nc1ccc(C(=O)c2ccncc2)cc1,i,i,i,i,i,.,.,.
CC(=O)Nc1ccc(Nc2cc(C)nc3c(-c4ccc(Cl)cc4)c(C)nn23)cc1,i,i,i,i,i,.,i,i
N/C(CSc1ccc(Cl)cc1)=N\NC(=O)c1ccncc1,i,i,i,i,i,.,.,.
COc1ccc(S(=O)(=O)NC(CCSC)C(=O)NC2CCCCC2)cc1 (centres undefined),i,i,5.2*,i,i,i,i,i
O=C(CCNc1ccc(F)cc1)c1ccco1,i,i,5.4*,i,i,11%*,i,i
COc1ccc(C(=O)/C=C/c2cc(C(=O)O)cc3c2OCOC3)c(O)c1,i,i,24*,i,i,64%*,70%*,i
Cc1nn(-c2ccccc2)c(C)c1/C=N/NC(=O)CSc1nc2ccccc2c(=O)n1-c1ccc(Br)cc1,i,i,i,i,i,.,.,.
Cc1nc(N2C(=O)C(=O)/C(=C(/O)c3ccccc3)C2c2ccco2)sc1C (centres undefined),i,i,6.4*,i,i,8.5%*,i,i
COc1ccc(C(C[N+](=O)[O-])c2c(-c3ccccc3)cc3ccccn23)cc1 (centres undefined),i,i,15*,i,i,12%*,i,i
CC(=O)c1ccc(S(=O)(=O)Nc2cccc(-n3cnnn3)c2)cc1,i,i,i,i,i,.,.,.
COc1cccc(NC(=O)C(=O)c2cn(CC(=O)N3CCCC3)c3ccccc23)c1,i,i,i,i,i,.,.,.
O=c1c2ccccc2nc2c3ccccc3c(NCc3ccccn3)nn12,i,i,14*,i,i,12%*,i,i
Cc1cc(Cl)n2c(nc3cc(F)c(F)cc32)c1C#N,.,.,7.5*,.,i,13%*,i,9.5%*
SMILES,MrgX1 agonist,MrgX1 allo act,RGS4 block,MrgX1 antag,RGS4 pot,RGS4 block valid,RGS4 uninduced,M3R basal Ca ctr
CSc1nsc(/C=C/Nc2ccc(O)cc2C)c1C#N,i,i,i,i,i,.,.,.
CCCCN1CC[C@H]2C=CC[C@@H](C(=O)Nc3ccccc3)[C@H]2C1=O,i,i,i,i,i,.,.,.
Oc1ccc(N=Nc2ccccc2)o1,i,i,4.9*,i,i,7.5%*,i,i
O=C(Cc1n[nH]c(=O)c2ccccc12)OCC(=O)c1ccccc1Cl,i,i,i,i,i,.,.,.
CCOC(=O)c1nn(-c2ccc3c(c2)CCN3C(C)=O)cc1O,i,i,i,i,i,.,.,.
COc1ccccc1C(=O)OCC(=O)Nc1ccc(OC(F)F)cc1,i,i,i,i,i,.,.,.
O=C(/C=C/c1ccc([N+](=O)[O-])cc1)c1ccco1,i,i,11*,i,i,12%*,i,i
COc1cc(C2(c3ccc(O)c(OC)c3)C(=O)N(C)c3ccc(C)cc32)ccc1O,i,i,i,i,i,.,i,i
CC(=O)Nc1c2c(nn1-c1ccc(F)cc1)CSC2,i,i,i,i,i,.,.,.
CCOC(=O)c1ccc(N2C(=O)C3C(/C=C/c4ccccc4)OC4(C(=O)c5ccccc5C4=O)C3C2=O)cc1 (centres undefined),i,i,i,i,i,.,.,.
Cc1cc2c(cc1S(=O)(=O)N(C)c1ccccc1)n(C)c(=O)n2C,i,i,i,i,i,.,.,.
C=CCSc1nc2ccccc2c(=O)n1Cc1ccccc1,i,i,i,i,i,.,.,.
O=C(/C=C/c1ccc([N+](=O)[O-])cc1)c1cccnc1,i,i,18*,i,i,39%*,52%*,i
Cc1ccc(C(=O)N/C(=C/c2cccnc2)C(=O)NCc2ccco2)cc1,i,i,i,i,i,.,.,.
CCCC(C(=O)NC(C)(C)C)N(CC1CCCO1)C(=O)CNS(=O)(=O)c1ccc(F)cc1 (centres undefined),i,i,i,i,i,.,.,.
N#Cc1c(Cl)c(Cl)c2nnc(-c3ccc(Br)cc3)n2c1Cl,i,i,6*,i,i,8.0%*,i,11%*
Cc1ccc(C)c(C2=NNC(=O)CC2)c1,i,i,i,i,i,.,.,.
